GASC1 inh: inhibitors of GASC-1 (KDM4C) histone demethylase, primary screen, biochemical, single concentration HTS | AID 720574, 2013 | actives 0.15% (n = 96,000) | GST-KDM4C 2-372, H3K9me3 peptide, LANCE TR-FRET | Lysine-specific demethylase 4C (Homo sapiens), Q9H3R0 | inhibition, % at 12.5 µM;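 active = mean replicate inhibition above about 25%, with at least 55% of replicates also reaching it, limit read from the data, passing the limit was not always enough; inconclusive = only one of those two conditions met; inactive = neither condition met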
Target sequence (Q9H3R0 2-372 limits assumed): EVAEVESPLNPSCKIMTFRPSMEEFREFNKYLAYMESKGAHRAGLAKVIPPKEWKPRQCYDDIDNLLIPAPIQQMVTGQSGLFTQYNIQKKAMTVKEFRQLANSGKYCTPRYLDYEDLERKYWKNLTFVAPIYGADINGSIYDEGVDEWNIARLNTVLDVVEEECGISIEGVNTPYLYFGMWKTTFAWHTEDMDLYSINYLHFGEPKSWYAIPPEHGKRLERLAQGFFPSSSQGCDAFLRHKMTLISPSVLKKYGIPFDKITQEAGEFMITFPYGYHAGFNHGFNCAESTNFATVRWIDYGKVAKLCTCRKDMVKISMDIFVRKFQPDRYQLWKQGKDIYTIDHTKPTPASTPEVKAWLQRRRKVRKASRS
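Material: GST-tagged GASC-1 (JMJD2C) catalytic fragment, aa 2-372 / Quantity: enzyme final amount 10 nM / Medium: HEPES buffer, pH 7.5, plus ascorbate / Doses: one test concentration per compound / Incubation: 30 min reaction, 60 min detection, RT / Measured by: LANCE TR-FRET / Read-out: inhibition from TR-FRET ratio decrease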
IDH1 R132H inh: inhibitors of IDH1 R132H reductase, primary screen, biochemical, plate reader, single point | Isocitrate dehydrogenase [NADP] cytoplasmic (Homo sapiens), O75874 | diaphorase/resazurin fluorescence, 60 min | inhibition, % at 10 µM | actives 0.18% (n = 70,000); in the data active = inhibition above about 34%; inconclusive = no clear call, values can overlap the other calls; inactive = below about 11%;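 note: 0% = DMSO and 100% = no enzyme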
Pf Dd2 growth: P. falciparum Dd2 growth inhibitors, primary screen, SYBR Green fluorescence, single dose replicates. 72 h; active compounds read low. activity change, % at 10 µM. actives 2.3% (n = 94,000). AID 1159554, 2015; in the data active = activity change below about -80%; inconclusive = no clear call, values can overlap the other calls
T cruzi growth-1: T. cruzi intracellular proliferation inhibitors, primary screen, cell-based, beta-gal Tulahuen parasites, NIH3T3 host, luminescence. T. cruzi beta-gal in NIH3T3, GalScreen luminescence, 90 h. inhibition, % at 8.34 µM. actives 5.9% (n = 77,000). AID 624255, 2012;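 active = mean inhibition above about 93%, with at least 55% of replicates each passing it, limit read from the data, passing the limit was not always enough; inconclusive = only one of those two conditions holds; inactive = neither condition holds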
T cruzi growth-2: T. cruzi intracellular proliferation inhibitors, confirmation, cell-based, NIH3T3 host, beta-gal parasite, luminescence, cherry-pick; shares compounds with T cruzi growth-1; T. cruzi beta-gal in NIH3T3, GalScreen luminescence, 90 h; inhibition, % at 8.35 µM; actives 72% (n = 5,600); AID 651739, 2012;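 active = mean replicate inhibition above about 95% and at least 55% of replicates individually reaching it, limit read from the data; inconclusive = only one of the two criteria is met; inactive = neither criterion is met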
T cruzi growth-3: inhibitors of intracellular T. cruzi replication, confirmation, NIH3T3 host cells, beta-gal parasites, cherry-pick, set 2 | shares compounds with T cruzi growth-1 | T. cruzi beta-gal in NIH3T3, GalScreen luminescence, 90 h | inhibition, % at 2.09 µM | actives 21% (n = 5,600) | AID 651740, 2012;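 active = mean inhibition above about 95%, with at least 55% of replicates also reaching it, limit read from the data; inconclusive = meets just one of the two conditions; inactive = meets neither condition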;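 note: plate controls were neutral control median for no effect and positive control median for full effect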
3T3 cytotox: cytotoxicity in mouse NIH/3T3 fibroblasts, confirmation, cytotoxicity control for T. cruzi proliferation inhibitor project, cell-based, cherry-pick, single point | shares compounds with T cruzi growth-1 | NIH/3T3 viability, CellTiter-Glo ATP luminescence, 90 h | cytotoxicity (signal decrease), % at 8.35 µM | actives 14% (n = 5,600);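 active = mean signal decrease across replicates above about 35% based on untreated-well scatter, with enough replicates individually passing, limit read from the data; inconclusive = no rule stated though some were filed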;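 note: 0% = median of neutral control wells and 100% = median of positive control wells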
3T3 cytotox 2: NIH/3T3 fibroblast cytotoxicity, confirmation, cytotoxicity control, cell-based, cherry-pick, single point, set 2; shares compounds with T cruzi growth-1; AID 651744, 2012; NIH/3T3 viability, CellTiter-Glo ATP luminescence, 90 h; actives 56% (n = 5,600); inhibition, % at 24.9 µM;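 active = mean loss of cell viability signal at or above a set limit, and enough replicates individually reaching it; inconclusive = meets only the mean limit or only the replicate share; inactive = meets neither condition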;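 note: 0% = median of neutral control wells and 100% = median of positive control wells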
An asterisk follows results filed as active. A selection: hits, their analogues and other compounds. The true share with any hit is near 5.8%.

Results for C[C@@H]1CN([C@@H](C)CO)C(=O)c2cc(C#CC3CCCC3)cnc2O[C@@H]1CN(C)Cc1ccncc1 ?
GASC1 inh: 0; IDH1 R132H inh: 0; Pf Dd2 growth: -6; T cruzi growth-1: -22

How did CCS(=O)(=O)N1CCCCN2[C@H](CO)[C@@H](c3ccc(-c4ccccc4F)cc3)[C@@H]2C1 do in these assays?
GASC1 inh: -2; Pf Dd2 growth: -64; T cruzi growth-1: inconclusive; T cruzi growth-2: 103*; T cruzi growth-3: 56; 3T3 cytotox: 12; 3T3 cytotox 2: 24

How did Cc1c(Cl)cccc1NC(=O)CNC(=O)c1ccc([N+](=O)[O-])cc1 do in these assays?
IDH1 R132H inh: 0

Results for COc1cccc(-c2ccc3c(c2)O[C@@H](CN(C)C(=O)C2CCCCC2)[C@@H](C)CN([C@H](C)CO)S3(=O)=O)c1 ?
GASC1 inh: -2; Pf Dd2 growth: -59; T cruzi growth-1: 92*; T cruzi growth-2: 98*; T cruzi growth-3: 72; 3T3 cytotox: 23; 3T3 cytotox 2: 90*

What do the screens show for `CC(=O)c1ccc(NC(=O)C(C)N2C(=O)C3C4C=CC(C5CC45)C3C2=O)cc1` (stereo not given)?
IDH1 R132H inh: -1

Results for CN(C)C(=O)c1ccc(-c2ccc([C@H]3[C@@H](CO)N4CCCCN(CCC(F)(F)F)C[C@H]34)cc2)cc1 ?
GASC1 inh: 0; Pf Dd2 growth: -24; T cruzi growth-1: 101*; T cruzi growth-2: 100*; T cruzi growth-3: 89; 3T3 cytotox: -9; 3T3 cytotox 2: -5

How did CO[C@H]1CN(C)C(=O)c2cc(NS(=O)(=O)c3cccc(F)c3)ccc2OC[C@H](C)N(Cc2cc(F)ccc2F)C[C@@H]1C do in these assays?
GASC1 inh: -1; IDH1 R132H inh: 0; Pf Dd2 growth: -41; T cruzi growth-1: 112*; T cruzi growth-2: 105*; T cruzi growth-3: 92; 3T3 cytotox: -34; 3T3 cytotox 2: -27

How did C[C@H](CO)N1C[C@H](C)[C@H](CN(C)S(=O)(=O)c2cccs2)Oc2ccc(NC(=O)Nc3ccc(C(F)(F)F)cc3)cc2C1=O do in these assays?
GASC1 inh: 0; Pf Dd2 growth: 3; T cruzi growth-1: 115*; T cruzi growth-2: 103*; T cruzi growth-3: 59; 3T3 cytotox: 16; 3T3 cytotox 2: 100*

Results for CCCNC(=O)N1CCC2(CC1)CN(C(=O)c1cccnc1)[C@H](CO)c1[nH]c3cc(OC)ccc3c12 ?
GASC1 inh: 0; Pf Dd2 growth: -30

How did Cn1cnc(S(=O)(=O)N2CC[C@@H]3[C@@H](CO)Nc4ccc(C#Cc5ccccc5F)cc4[C@@H]32)c1 do in these assays?
GASC1 inh: -2; Pf Dd2 growth: 10

Results for CC(C)CC#Cc1cnc2c(c1)C(=O)N([C@H](C)CO)C[C@@H](C)[C@H](CN(C)Cc1ccccc1F)O2 ?
GASC1 inh: 1; IDH1 R132H inh: -1; Pf Dd2 growth: -46; T cruzi growth-1: inconclusive; T cruzi growth-2: 106*; T cruzi growth-3: 58; 3T3 cytotox: 17; 3T3 cytotox 2: 76*

What do the screens show for `COc1cccc(-c2ccc3c(c2)[C@H]2[C@H](CCN2C(=O)C2CCOCC2)[C@@H](CO)N3)c1`?
GASC1 inh: -1; Pf Dd2 growth: 0; T cruzi growth-1: 116*; T cruzi growth-2: 105*; T cruzi growth-3: 73; 3T3 cytotox: -5; 3T3 cytotox 2: -1

Results for CN(C)CC#Cc1ccc([C@H]2[C@H]3CN(C(=O)c4ccc5c(c4)OCO5)CCCCN3[C@H]2CO)cc1 ?
GASC1 inh: 3; Pf Dd2 growth: 18; T cruzi growth-1: 62

What do the screens show for `Cc1cccc(-c2nnc(SCC(=O)Nc3c(F)cc(F)cc3Br)n2C)c1`?
IDH1 R132H inh: 0

What do the screens show for `CN(C)C(=O)c1cccc(-c2ccc3c(c2)[C@H]2[C@H](CCN2C(=O)C2CC2)[C@H](CO)N3)c1`?
GASC1 inh: 1; Pf Dd2 growth: -7; T cruzi growth-1: 99*; T cruzi growth-2: 105*; T cruzi growth-3: 71; 3T3 cytotox: -19; 3T3 cytotox 2: -6

What do the screens show for `CCC(=O)N(C)C[C@@H]1Oc2cc(C3=CCCC3)ccc2S(=O)(=O)N([C@H](C)CO)C[C@H]1C`?
GASC1 inh: 5; IDH1 R132H inh: -1; Pf Dd2 growth: 3; T cruzi growth-1: -14

Results for C/C=C/c1ccc2c(c1)O[C@H](CN(C)C(=O)c1ccccn1)[C@H](C)CN([C@@H](C)CO)S2(=O)=O ?
GASC1 inh: -1; IDH1 R132H inh: -1; Pf Dd2 growth: 42; T cruzi growth-1: 52

How did C[C@@H]1CN([C@@H](C)CO)C(=O)c2cccc(NC(=O)C3CCOCC3)c2O[C@H]1CN(C)C(=O)Nc1ccc(C(F)(F)F)cc1 do in these assays?
GASC1 inh: -1; IDH1 R132H inh: 2; Pf Dd2 growth: 9; T cruzi growth-1: 99*; T cruzi growth-2: -42; T cruzi growth-3: 17; 3T3 cytotox: 4; 3T3 cytotox 2: 29*

What do the screens show for `COc1ccc(NC(=O)Nc2ccc3c(c2)C(=O)N([C@@H](C)CO)C[C@@H](C)[C@H](CN(C)Cc2ccc(C(F)(F)F)cc2)O3)cc1`?
GASC1 inh: -1; IDH1 R132H inh: 3; Pf Dd2 growth: -11; T cruzi growth-1: 111*; T cruzi growth-2: 104*; T cruzi growth-3: -7; 3T3 cytotox: inconclusive; 3T3 cytotox 2: 97*

How did COc1cccc(C(=O)Nc2ccc3c(c2)C(=O)N(C)[C@@H]2CC[C@@H](CC(=O)NCc4ccc(F)cc4)O[C@H]2CO3)c1 do in these assays?
GASC1 inh: -3; Pf Dd2 growth: -26; T cruzi growth-1: 10

Compound activity (PubChem BioAssay)
